Test results reported in ChEMBL document CHEMBL1124897, “(1-Pyrenylmethyl)amino alcohols, a new class of antitumor DNA intercalators. Discovery and initial amine side chain structure-activity studies” (1990).
Calls of active or inactive are those of the source. The calls are words filed in the database; no cut-off is given here.

Tests used:
P388 [1] = test: In vivo antitumor activity against murine lymphocytic leukemia P388 measured as optimal dose which is the highest nontoxic dose; format: functional, Mus musculus
P388 [2] = test: In vivo antitumor activity against murine lymphocytic leukemia P388, measured as percent increase in life span; format: functional, organism-based; conditions: Mus musculus
How it was run: (§1)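 Male CD2-F1 mice (20 ± 3 g) implanted ip with 1 × 10^6 viable P388 cells on day 0. Compound given ip as aqueous suspension or solution in 0.9% NaCl or 5% dextrose on days 1, 5 and 9, dosed per mg/kg body weight. Several doses bracketing LD20 were tested, six mice per dose. %ILS was calculated from median day of death of treated versus control mice. Values are optimal from at least two experiments.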

P388 [3] = test: In vivo antitumor activity against murine lymphocytic leukemia P388 measured as lethal dose […]; format: functional, Mus musculus; design: unit: mg/kg
How it was run: (§2)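 Male CD2-F1 mice (20 ± 3 g) implanted ip with 1 × 10^6 viable P388 cells on day 0. Drug given ip as aqueous suspension or solution in 0.9% NaCl or 5% dextrose on days 1, 5 and 9, dosed per body weight in mg/kg. Several dose levels bracketing the LD20 were tested, six mice per dose. Deaths before the control median day of death were counted as drug toxicity.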

P388 [4] = test: In vivo antitumor activity against murine lymphocytic leukemia P388 measured as optimal dose; format: functional, Mus musculus; how it was run: as §1
P388 [5] = test: In vivo antitumor activity against murine lymphocytic leukemia P388 measured as percent increase in life span; format: functional, Mus musculus; how it was run: as §2

Compound	Optimal dose (P388 [1]) [mg/kg]	ILS (P388 [2])	LD20 (P388 [3])	Optimal dose (P388 [4]) [mg/kg]	ILS (P388 [5]) [%]
Cl.OCCCCCNCc1ccc2ccc3cccc4ccc1c2c34	131	inactive	196	–	–
Cl.NCCCN1CCN(CCCNCc2ccc3ccc4cccc5ccc2c3c45)CC1	37	–	37	–	–
Cl.c1ccc(CCCNCc2ccc3ccc4cccc5ccc2c3c45)cc1	300	inactive	300	–	–
CC(C)C(CO)NCc1ccc2ccc3cccc4ccc1c2c34.Cl (stereo not given)	–	–	450	200	27
CC(O)CCNCc1ccc2ccc3cccc4ccc1c2c34.Cl (stereo not given)	168	inactive	168	–	–
Cl.OCC(O)C(CO)NCc1ccc2ccc3cccc4ccc1c2c34 (stereo not given)	–	–	140	125	25
CN(C)CCCNCc1ccc2ccc3cccc4ccc1c2c34.Cl	127	inactive	85	–	–
CC(C)(CO)CCCNCc1ccc2ccc3cccc4ccc1c2c34.Cl	215	inactive	215	–	–
Cl.N#CCCNCc1ccc2ccc3cccc4ccc1c2c34	300	inactive	300	–	–
NCCCCCCNCc1ccc2ccc3cccc4ccc1c2c34	75	inactive	75	–	–
CC(O)CNCc1ccc2ccc3cccc4ccc1c2c34.Cl (stereo not given)	–	–	600	300	28
CC(C)CC(CO)NCc1ccc2ccc3cccc4ccc1c2c34.Cl (stereo not given)	1012	inactive	675	–	–
CCN(CC)Cc1ccc2ccc3cccc4ccc1c2c34.Cl	452	inactive	452	–	–
Cl.OCC(CO)(CO)NCc1ccc2ccc3cccc4ccc1c2c34	–	–	215	198	90
Cl.c1ccc(CCCCNCc2ccc3ccc4cccc5ccc2c3c45)cc1	88	inactive	130	–	–
Cl.c1ccc(CCNCc2ccc3ccc4cccc5ccc2c3c45)cc1	335	inactive	335	–	–
Cl.OCCN(CCO)CCCNCc1ccc2ccc3cccc4ccc1c2c34	64	inactive	96	–	–
Cl.c1cc2ccc3ccc(CNCCCN4CCOCC4)c4ccc(c1)c2c34	–	–	150	150	20
CCC(CO)NCc1ccc2ccc3cccc4ccc1c2c34.Cl (stereo not given)	–	–	450	366	25
Cl.NCCCCNCc1ccc2ccc3cccc4ccc1c2c34	19	inactive	28	–	–
CC(O)CNCCNCc1ccc2ccc3cccc4ccc1c2c34.Cl (stereo not given)	150	inactive	150	–	–

Compound	Optimal dose (P388 [1]) [mg/kg]	ILS (P388 [2])	LD20 (P388 [3])	Optimal dose (P388 [4]) [mg/kg]	ILS (P388 [5]) [%]
Cl.OCCNCCNCc1ccc2ccc3cccc4ccc1c2c34	134	inactive	200	–	–
Cl.c1ccc(NCCNCc2ccc3ccc4cccc5ccc2c3c45)cc1	200	inactive	300	–	–
CC(CO)(CO)NCc1ccc2ccc3cccc4ccc1c2c34.Cl	–	–	300	300	125
CC(O)C(C)(CO)NCc1ccc2ccc3cccc4ccc1c2c34.Cl (stereo not given)	–	–	125	125	77
CN(CCO)Cc1ccc2ccc3cccc4ccc1c2c34.Cl	365	inactive	366	–	–
CC(CO)(CO)NCCCc1ccc2ccc3cccc4ccc1c2c34.Cl	100	inactive	67.5	–	–
CC(C)(O)CNCc1ccc2ccc3cccc4ccc1c2c34.Cl	–	inactive	220	330	–
CCOCC(CO)(CO)NCc1ccc2ccc3cccc4ccc1c2c34.Cl	–	–	225	168	30
CCN(CC)CCNCc1ccc2ccc3cccc4ccc1c2c34.Cl	180	inactive	120	–	–
CCCNCc1ccc2ccc3cccc4ccc1c2c34.Cl	225	inactive	150	–	–
Cl.OCC(NCc1ccc2ccc3cccc4ccc1c2c34)C(O)c1ccccc1 (stereo not given)	1013	inactive	675	–	–
CC(C)OCCCNCc1ccc2ccc3cccc4ccc1c2c34.Cl	120	inactive	180	–	–
Cl.NCc1ccc2ccc3cccc4ccc1c2c34	194	inactive	130	–	–
Cl.OCC(NCc1ccc2ccc3cccc4ccc1c2c34)c1ccccc1 (stereo not given)	675	inactive	675	–	–
COCCNCc1ccc2ccc3cccc4ccc1c2c34.Cl	133	inactive	200	–	–
CN(CCCN)CCCNCc1ccc2ccc3cccc4ccc1c2c34.Cl	–	–	23	23	20
CC(NCc1ccc2ccc3cccc4ccc1c2c34)C(O)c1ccccc1.Cl (stereo not given)	675	inactive	450	–	–
CCC(CO)(CO)NCc1ccc2ccc3cccc4ccc1c2c34.Cl	–	–	340	303	140
CC(C)C(CO)(CO)NCc1ccc2ccc3cccc4ccc1c2c34.Cl	–	–	300	450	55
Cl.c1ccc(CNCc2ccc3ccc4cccc5ccc2c3c45)cc1	900	inactive	600	–	–
C=CCNCc1ccc2ccc3cccc4ccc1c2c34.Cl	550	inactive	369	–	–

Compound	Optimal dose (P388 [1]) [mg/kg]	ILS (P388 [2])	LD20 (P388 [3])	Optimal dose (P388 [4]) [mg/kg]	ILS (P388 [5]) [%]
Cl.OCCCCNCc1ccc2ccc3cccc4ccc1c2c34	139	inactive	208	–	–
OCC1OC(O)C(NCc2ccc3ccc4cccc5ccc2c3c45)C(O)C1O (stereo not given)	–	–	400	450	20
CC(C)(CO)NCc1ccc2ccc3cccc4ccc1c2c34.Cl	–	–	450	250	45
CCC(O)CNCc1ccc2ccc3cccc4ccc1c2c34.Cl (stereo not given)	225	inactive	225	–	–
Cl.Clc1ccc(CNCc2ccc3ccc4cccc5ccc2c3c45)cc1Cl	900	inactive	400	–	–
Cl.c1cc2ccc3ccc(CNCCCNC4CCCCC4)c4ccc(c1)c2c34	200	inactive	134	–	–
CC(=O)OCC(COC(C)=O)(COC(C)=O)NCc1ccc2ccc3cccc4ccc1c2c34	–	–	500	315	30
CC(=O)OCC(C)(COC(C)=O)NCc1ccc2ccc3cccc4ccc1c2c34	300	–	300	–	65
CC1(C)OC[C@@H](O)[C@H](NCc2ccc3ccc4cccc5ccc2c3c45)CO1	1013	inactive	675	–	–
Cl.OCCNCc1ccc2ccc3cccc4ccc1c2c34	–	–	220	221	31
Cl.OCCN(CCO)Cc1ccc2ccc3cccc4ccc1c2c34	225	inactive	225	–	–
CC1(NCc2ccc3ccc4cccc5ccc2c3c45)COC(C)(C)OC1.Cl	675	inactive	675	–	–
CC(CO)NCc1ccc2ccc3cccc4ccc1c2c34.Cl (stereo not given)	–	–	600	220	25
CCC(COC(C)=O)(COC(C)=O)NCc1ccc2ccc3cccc4ccc1c2c34	303	–	675	–	40
CCCCCC(CO)(CO)NCc1ccc2ccc3cccc4ccc1c2c34.Cl	675	inactive	675	–	–
Cl.OCCCNCc1ccc2ccc3cccc4ccc1c2c34	120	–	120	–	20
Cl.NCCCCCNCc1ccc2ccc3cccc4ccc1c2c34	116	inactive	20	–	–
Cl.OC(CNCc1ccc2ccc3cccc4ccc1c2c34)c1ccccc1 (stereo not given)	450	inactive	450	–	–
CCN(CC)CCCC(C)NCc1ccc2ccc3cccc4ccc1c2c34.Cl (stereo not given)	150	inactive	100	–	–
CCC(C)C(CO)NCc1ccc2ccc3cccc4ccc1c2c34.Cl (stereo not given)	675	inactive	675	–	–
